Compound activity deposited in PubChem by several laboratories.
Shown are actives, neighbours in structure and some others; about 1.6% of the full set was active somewhere.
H9c2 TAG inh – inhibitors of triacylglycerol accumulation; H9c2 cells, Nile Red lipid (TAG) fluorescence; cells loaded with 200 µM oleic acid; inhibition, % at 12.5 µM; 230,000 compounds, 0.66% hits; AID 651582;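 active = pattern-corrected inhibition of lipid staining of at least 50% with the nuclear-stain viability signal not falling by more than 50%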
Vif inh – HIV Vif inhibition; HEK293T cells, Vif self-association by quenched fluorescence, imaging, 24 h; inhibition, % at 7.49 µM; 340,000 compounds, 0.35% hits; in the data active = inhibition above about 50%, passing the limit was not always enough; inconclusive = no clear call, values can overlap the other calls; inactive = below about 31%
A1 inh – inhibitors of the anti-apoptotic protein A1, read as caspase activation | caspase activation, % (no concentration beside the values) | MEF A1-2A-BIM cells, Caspase-Glo 3/7 luminescence, 3 h; percent of clofoctol response, vehicle zero | 330,000 compounds, 0.066% hits;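 active = over half of replicate activation scores above 10%, or exactly half above 10 with the replicate mean above 10; inconclusive = replicate mean below 10 yet half the replicates above 10; inactive = over half of replicates below 10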
SR-BI HDL uptake – inhibitors of mouse SR-BI mediated HDL lipid uptake; 320,000 compounds, 0.96% hits; ldlA[mSR-BI] CHO cells, DiI-HDL uptake fluorescence, 3 h; inhibition, % at 12.5 µM; Q61009;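 active = mean replicate inhibition of at least 70% and a set share of replicates each scoring 70 or more; inconclusive = meets just one of the two criteria; inactive = fails both criteria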
Target sequence (Q61009 whole entry, looked up): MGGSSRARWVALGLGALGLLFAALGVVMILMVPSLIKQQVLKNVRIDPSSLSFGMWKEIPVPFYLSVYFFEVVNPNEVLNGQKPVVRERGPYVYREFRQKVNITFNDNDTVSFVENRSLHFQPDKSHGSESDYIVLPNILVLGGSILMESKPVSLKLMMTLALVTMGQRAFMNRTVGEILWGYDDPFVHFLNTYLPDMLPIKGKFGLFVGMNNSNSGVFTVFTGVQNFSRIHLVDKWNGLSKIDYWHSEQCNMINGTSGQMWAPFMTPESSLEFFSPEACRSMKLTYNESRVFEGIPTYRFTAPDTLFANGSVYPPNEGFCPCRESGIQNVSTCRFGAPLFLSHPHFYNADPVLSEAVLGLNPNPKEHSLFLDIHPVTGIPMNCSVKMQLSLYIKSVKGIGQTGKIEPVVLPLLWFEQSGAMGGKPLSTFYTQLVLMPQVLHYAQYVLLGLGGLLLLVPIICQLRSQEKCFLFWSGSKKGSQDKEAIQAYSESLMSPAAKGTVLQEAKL
SR-BI DiI-HDL act – activators of SR-BI mediated HDL lipid uptake; CHO ldlA[mSR-BI] cells, DiI-HDL uptake fluorescence, 3 h; 100 = double the neutral-control signal; activation, % at 12.5 µM; 320,000 compounds, 0.096% hits; AID 504775;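 active = mean replicate activation of at least 60% and every replicate at or above 60%; inconclusive = mean or all-replicate condition met, but not both; inactive = mean below 60% and not all replicates reaching 60%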
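Test system: SR-BI-overexpressing, LDLR-lacking CHO cells; Also added: labelled HDL, 10 µg/mL; Measured by: bottom-read cell fluorescence after medium removal, ex 550/em 595 nm; Timing: 3 h uptake period with compound, 37 °C; Buffer or medium: F12, 0.5% BSA, 25 mM HEPES; Doses: single compound concentration, delivered by pin transfer.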
A number is an active result; i = inactive; ? = inconclusive; nt = no result shown.

SMILES	H9c2 TAG inh	Vif inh	A1 inh	SR-BI HDL uptake	SR-BI DiI-HDL act
Cc1cc(C)n(-c2ccc(C(=O)Nc3cccc([N+](=O)[O-])c3)cc2)n1	nt	i	i	80	i
N#Cc1c(NC(=O)CN2CCN(C(=O)c3ccco3)CC2)sc2c1CCCCC2	nt	i	i	83	i
CC1Cc2ccccc2N1Cc1cc(=O)c(OCC(=O)Nc2ccccc2)co1 (configuration not stated)	i	i	i	i	i
CC(C)NC1=C(Cl)C(=O)c2ccccc2C1=O	nt	63	i	i	i
Cc1cccc(C)c1NC(=O)CN(C)C(=O)c1cccc(NS(=O)(=O)c2ccccc2)c1	i	i	i	i	i
Cc1ccc(/C=N/NC(=O)c2nnn(-c3nonc3N)c2-c2cccs2)cc1	nt	i	i	i	i
CCC1(CC)NC(=O)N(CC(=O)OC(C)C(=O)Nc2ccc(Cl)cn2)C1=O (configuration not stated)	i	i	i	i	i
Cc1nc2ccc(C(=O)NCCc3c[nH]c4ccccc34)cn2c1N(C)C(=O)CCc1ccccc1	i	54.0	nt	nt	nt
CCOC(=O)CC[C@H](NC(=O)Cn1cnc(C(=O)Nc2ccc(C)c(C)c2)n1)C(=O)OCC	i	nt	nt	i	i
CC(=O)c1cnc(-c2ccccc2Cl)s1	i	57	i	i	i
O=C(Nc1ccccc1N1CCN(C(=O)c2ccc(Cl)cc2)CC1)c1cccc(F)c1	i	i	i	74	i
Cc1[nH]c2ccc(-c3nnc(SCC(=O)c4ccc(F)cc4)o3)cc2c1C	nt	i	i	i	i
Cc1cc2[nH]c3c4ccccc4nc(C)c3c2cc1C	i	i	nt	i	i
CCOC(=O)c1c(C)n(OCc2ccccc2)c2ccc3c(no[n+]3[O-])c12	nt	i	i	86	i
O=C(NNc1ccnc2cc(Cl)ccc12)C1CCCCC1	i	i	i	i	i
Cc1ccc(Cn2c(=N)c(S(=O)(=O)c3ccc(Br)cc3)cc3c(=O)n4ccccc4nc32)cc1	nt	53	i	i	i
CCOC(=O)c1sc2nc(CN3CCN(c4cccc(C(F)(F)F)c4)CC3)[nH]c(=O)c2c1C	i	i	i	i	i
O=C(Nc1nc2ccc(F)cc2s1)c1cccc(S(=O)(=O)N2CCc3ccccc32)c1	nt	i	i	74	i
COc1cc(OC)cc(C(=O)N[C@H](C(=O)Nc2ccc3c(c2)OCO3)C(C)C)c1	i	91	i	i	i
CCOc1ccc(OCC)c(NS(=O)(=O)c2cccc3nsnc23)c1	i	i	i	i	409.6
COc1cccc(CSc2ccc(S(=O)(=O)N3CCOCC3)cc2C(=O)NCC2CCCO2)c1OC (configuration not stated)	i	i	i	i	i
COc1ccccc1NC(=O)Cn1cnc2sc(C(=O)Nc3ccc(OC)c(OC)c3)c(C)c2c1=O	nt	i	i	83	i
CCOC(=O)c1c(NC(=O)C2=C(C)NC(=S)NC2c2ccc(F)cc2F)sc(C)c1C (configuration not stated)	nt	i	i	i	i
CCOCCOC(=O)c1[nH]c2c(c1C)C(=O)CC(c1ccc(OC)c(OC)c1)C2 (configuration not stated)	nt	i	i	i	i
COc1cc(/C=C(\C#N)c2nc3ccccc3[nH]2)ccc1OC(=O)c1ccco1	i	i	i	i	i
SMILES	H9c2 TAG inh	Vif inh	A1 inh	SR-BI HDL uptake	SR-BI DiI-HDL act
Cc1ccc(C(=O)NC(=S)Nc2ccc(-c3cc4ccccc4oc3=O)cc2)c(C)c1	i	i	i	82	i
Cc1ccc(C(=O)NCC(=O)OCC(=O)Nc2ccccc2C#N)s1	i	i	i	i	i
COc1ccc(CCNC(=O)COc2coc(CN3c4ccccc4CC3C)cc2=O)cc1OC (configuration not stated)	i	i	i	85	i
N#CNc1nc(O)cc(=O)[nH]1	nt	i	i	i	i
Cc1ccccc1S(=O)(=O)NC(=O)C1(C)CCN1C(=O)CCc1cccs1 (configuration not stated)	i	68	nt	nt	nt
CN(C)c1ccc(-c2nc3ccccn3c2/N=C/c2ccc(Br)cc2)cc1	i	i	i	101	i
COc1ccc(C(=O)n2nc(C)cc2Nc2ccccc2)cc1	i	i	i	77	i
CCc1ccc(CCC(=O)N2CCN(S(=O)(=O)c3sc(C(=O)O)c(C)c3C(=O)O)CC2)cc1	i	i	nt	i	i
O=C(CSC1=NCCN1)Nc1cccc([N+](=O)[O-])c1	i	i	i	82	i
NC(=S)N/N=C/c1ccc(-c2cc(Cl)ccc2Cl)o1	nt	i	i	98.8	i
COc1ccc(C(=O)c2sc3nc(C)cc(-c4cccs4)c3c2N)cc1OC	nt	176	i	i	i
